Measurements reported in ChEMBL document CHEMBL1800057, “Discovery of dual inducible/neuronal nitric oxide synthase (iNOS/nNOS) inhibitor development candidate 4-((2-cyclobutyl-1H-imidazo[4,5-b]pyrazin-1-yl)methyl)-7,8-difluoroquinolin-2(1H)-one (KD7332) part 2: identification of a novel, potent, and selective series of benzimidazole-quinolinone …” (J Med Chem, 2010).

Columns and labels:
Cytochrome P450 1A2 = molecular target: T1, Cytochrome P450 1A2 (Homo sapiens, UniProt P05177); assay: Inhibition of human CYP1A2 at >100uM; type: ADME
T1 sequence (P05177 whole entry): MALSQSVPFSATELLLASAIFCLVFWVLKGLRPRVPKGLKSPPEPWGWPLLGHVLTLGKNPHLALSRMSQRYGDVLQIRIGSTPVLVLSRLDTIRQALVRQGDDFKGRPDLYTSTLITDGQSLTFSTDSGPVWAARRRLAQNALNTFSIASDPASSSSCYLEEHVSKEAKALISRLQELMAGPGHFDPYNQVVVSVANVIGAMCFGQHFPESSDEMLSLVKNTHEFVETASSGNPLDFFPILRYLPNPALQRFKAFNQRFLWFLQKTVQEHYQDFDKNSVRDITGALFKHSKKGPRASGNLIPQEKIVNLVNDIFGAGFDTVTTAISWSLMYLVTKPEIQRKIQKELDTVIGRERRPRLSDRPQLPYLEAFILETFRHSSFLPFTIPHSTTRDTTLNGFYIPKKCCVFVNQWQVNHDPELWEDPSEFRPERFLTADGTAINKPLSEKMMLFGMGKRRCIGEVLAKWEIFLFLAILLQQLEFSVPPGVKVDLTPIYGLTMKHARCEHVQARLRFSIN

Cytochrome P450 3A4 = Cytochrome P450 3A4 (Homo sapiens, UniProt P08684); assay: Inhibition of human CYP3A4; type: ADME
Cytochrome P450 2C9 = Cytochrome P450 2C9 (Homo sapiens, UniProt P11712); assay: Inhibition of human CYP2C9; type: ADME
Nitric oxide synthase 1 = Nitric oxide synthase 1 (Homo sapiens, UniProt P29475); assay: Inhibition of human nNOS expressed in HEK293 cells assessed as inhibition ionomycin induced nitric oxide production incubated for 24 hrs measured after 18 hrs of ionomycin challenge using 2,3-diaminonaphthalene by fluorescence assay; type: cell-based
How it was run: (§1)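 HEK293 cells transfected for 4 h at 37 °C with human nNOS (10 μg) or human eNOS (15 μg) plasmid (Fugene 6, 3:1). Cells replated at 5e5 cells/mL and dosed with compound at once; SEITU (100 μM final) as positive control. After 24 h, cells activated with A23187 (83 nM final) for eNOS or ionomycin (30 μM final) for nNOS. NO read 18 h later as nitrite-DAN fluorescence.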

Nitric oxide synthase 3 = molecular target: T2, Nitric oxide synthase 3 (Homo sapiens, UniProt P29474); assay: Inhibition of human eNOS expressed in HEK293 cells assessed as inhibition A23187 induced nitric oxide production incubated for 24 hrs measured after 18 hrs of […] challenge using 2,3-diaminonaphthalene by fluorescence assay; type: cell-based; how it was run: as §1
T2 sequence (P29474 whole entry): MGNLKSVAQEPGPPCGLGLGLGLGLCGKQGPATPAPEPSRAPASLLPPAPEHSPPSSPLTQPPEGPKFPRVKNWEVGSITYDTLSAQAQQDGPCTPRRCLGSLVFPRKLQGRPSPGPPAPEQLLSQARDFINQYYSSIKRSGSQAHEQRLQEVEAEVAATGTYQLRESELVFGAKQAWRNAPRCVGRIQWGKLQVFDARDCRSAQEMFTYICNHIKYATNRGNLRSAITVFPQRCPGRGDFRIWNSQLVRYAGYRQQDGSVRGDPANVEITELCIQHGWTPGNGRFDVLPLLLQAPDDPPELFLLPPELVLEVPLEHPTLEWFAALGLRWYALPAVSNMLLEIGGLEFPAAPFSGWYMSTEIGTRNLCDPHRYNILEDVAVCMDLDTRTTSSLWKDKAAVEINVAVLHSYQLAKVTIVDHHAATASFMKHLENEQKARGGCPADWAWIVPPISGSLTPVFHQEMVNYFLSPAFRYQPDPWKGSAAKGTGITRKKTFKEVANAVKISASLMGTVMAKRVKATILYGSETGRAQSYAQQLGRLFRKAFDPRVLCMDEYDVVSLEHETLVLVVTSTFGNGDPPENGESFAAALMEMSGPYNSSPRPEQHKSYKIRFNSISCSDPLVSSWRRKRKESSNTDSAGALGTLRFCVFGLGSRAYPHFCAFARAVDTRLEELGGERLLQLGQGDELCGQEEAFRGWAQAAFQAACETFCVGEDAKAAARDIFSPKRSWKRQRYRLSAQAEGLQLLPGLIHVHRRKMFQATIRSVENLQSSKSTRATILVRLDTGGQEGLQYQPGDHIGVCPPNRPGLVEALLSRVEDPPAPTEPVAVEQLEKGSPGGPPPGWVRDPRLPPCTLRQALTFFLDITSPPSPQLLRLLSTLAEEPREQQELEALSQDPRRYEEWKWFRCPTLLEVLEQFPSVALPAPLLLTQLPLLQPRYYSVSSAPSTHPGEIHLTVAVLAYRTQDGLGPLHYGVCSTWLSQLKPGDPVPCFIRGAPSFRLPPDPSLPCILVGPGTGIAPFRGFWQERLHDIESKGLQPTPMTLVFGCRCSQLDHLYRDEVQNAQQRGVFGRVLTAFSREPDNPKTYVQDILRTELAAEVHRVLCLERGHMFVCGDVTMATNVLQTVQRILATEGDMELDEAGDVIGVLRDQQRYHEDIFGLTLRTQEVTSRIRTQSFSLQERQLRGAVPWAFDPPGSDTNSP

[1] = Half life in mouse at 3 mg/kg, iv and 10 mg/kg, po; details: in vivo

Sequence of Cytochrome P450 3A4 (P08684 whole entry): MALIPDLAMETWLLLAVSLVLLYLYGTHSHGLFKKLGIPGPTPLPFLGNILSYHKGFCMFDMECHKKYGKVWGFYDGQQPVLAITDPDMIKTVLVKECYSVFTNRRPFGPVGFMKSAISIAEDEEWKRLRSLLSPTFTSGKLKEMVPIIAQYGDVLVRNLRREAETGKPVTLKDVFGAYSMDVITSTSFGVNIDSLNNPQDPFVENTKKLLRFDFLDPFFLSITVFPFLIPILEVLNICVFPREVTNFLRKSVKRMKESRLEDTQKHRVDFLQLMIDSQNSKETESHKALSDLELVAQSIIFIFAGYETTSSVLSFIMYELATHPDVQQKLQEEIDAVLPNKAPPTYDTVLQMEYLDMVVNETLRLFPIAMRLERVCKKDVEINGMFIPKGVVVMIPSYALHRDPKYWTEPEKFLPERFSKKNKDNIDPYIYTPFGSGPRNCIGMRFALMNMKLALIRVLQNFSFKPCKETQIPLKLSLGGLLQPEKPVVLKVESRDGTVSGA
Sequence of Cytochrome P450 2C9 (P11712 whole entry): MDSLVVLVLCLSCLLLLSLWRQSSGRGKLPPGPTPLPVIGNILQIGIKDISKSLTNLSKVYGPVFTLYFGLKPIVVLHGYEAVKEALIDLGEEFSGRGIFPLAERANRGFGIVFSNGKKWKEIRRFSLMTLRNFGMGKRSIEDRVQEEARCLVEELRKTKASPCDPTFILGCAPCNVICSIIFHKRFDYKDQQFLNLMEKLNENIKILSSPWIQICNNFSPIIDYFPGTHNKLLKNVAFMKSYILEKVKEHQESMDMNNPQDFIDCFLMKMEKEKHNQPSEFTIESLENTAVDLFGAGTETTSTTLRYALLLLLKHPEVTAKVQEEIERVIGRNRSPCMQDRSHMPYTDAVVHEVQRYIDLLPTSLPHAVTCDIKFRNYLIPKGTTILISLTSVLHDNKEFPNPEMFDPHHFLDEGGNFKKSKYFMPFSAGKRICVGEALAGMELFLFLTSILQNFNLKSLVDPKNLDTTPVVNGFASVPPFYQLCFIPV
Sequence of Nitric oxide synthase 1 (P29475 whole entry): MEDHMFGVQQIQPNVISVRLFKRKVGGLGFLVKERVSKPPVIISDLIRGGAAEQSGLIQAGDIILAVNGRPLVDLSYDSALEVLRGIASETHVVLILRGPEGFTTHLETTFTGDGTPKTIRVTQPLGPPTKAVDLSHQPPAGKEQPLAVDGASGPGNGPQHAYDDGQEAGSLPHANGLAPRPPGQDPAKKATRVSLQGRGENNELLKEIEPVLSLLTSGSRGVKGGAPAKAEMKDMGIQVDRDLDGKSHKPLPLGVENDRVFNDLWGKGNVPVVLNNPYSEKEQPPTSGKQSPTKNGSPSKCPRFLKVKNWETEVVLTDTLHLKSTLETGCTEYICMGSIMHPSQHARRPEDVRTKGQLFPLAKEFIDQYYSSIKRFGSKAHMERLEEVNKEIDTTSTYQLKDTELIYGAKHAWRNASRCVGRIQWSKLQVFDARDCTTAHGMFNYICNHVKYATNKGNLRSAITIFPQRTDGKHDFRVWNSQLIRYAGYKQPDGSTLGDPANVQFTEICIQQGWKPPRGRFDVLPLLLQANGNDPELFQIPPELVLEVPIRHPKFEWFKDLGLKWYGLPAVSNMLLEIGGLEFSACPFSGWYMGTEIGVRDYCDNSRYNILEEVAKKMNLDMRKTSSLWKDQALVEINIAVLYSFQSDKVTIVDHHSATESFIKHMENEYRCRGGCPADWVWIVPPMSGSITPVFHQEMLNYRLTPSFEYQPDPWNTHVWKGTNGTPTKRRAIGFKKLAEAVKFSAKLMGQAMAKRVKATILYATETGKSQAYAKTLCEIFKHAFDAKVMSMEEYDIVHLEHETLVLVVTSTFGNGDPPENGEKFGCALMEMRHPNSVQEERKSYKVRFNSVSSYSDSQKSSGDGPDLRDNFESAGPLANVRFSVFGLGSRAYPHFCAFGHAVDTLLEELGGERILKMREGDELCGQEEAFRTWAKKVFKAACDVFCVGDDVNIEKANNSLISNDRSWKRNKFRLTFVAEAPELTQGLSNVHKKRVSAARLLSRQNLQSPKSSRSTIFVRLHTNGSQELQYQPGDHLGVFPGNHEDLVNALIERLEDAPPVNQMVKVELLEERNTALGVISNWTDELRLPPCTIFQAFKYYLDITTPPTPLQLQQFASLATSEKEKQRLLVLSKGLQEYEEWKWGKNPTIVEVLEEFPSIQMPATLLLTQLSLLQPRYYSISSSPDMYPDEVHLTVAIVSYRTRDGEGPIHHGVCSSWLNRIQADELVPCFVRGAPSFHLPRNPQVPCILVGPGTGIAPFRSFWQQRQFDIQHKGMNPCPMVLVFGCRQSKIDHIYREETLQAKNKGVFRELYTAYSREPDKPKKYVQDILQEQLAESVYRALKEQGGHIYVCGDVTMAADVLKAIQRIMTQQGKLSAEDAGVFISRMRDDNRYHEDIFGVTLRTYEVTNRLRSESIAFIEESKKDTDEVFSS

| SMILES | inhibition (INH) (Cytochrome P450 1A2) [%] | EC50 (Cytochrome P450 3A4) [µM] | EC50 (Cytochrome P450 2C9) [µM] | EC50 (Nitric oxide synthase 1) [µM] | EC50 (Nitric oxide synthase 3) [µM] | half-life [1] [h] |
| --- | --- | --- | --- | --- | --- | --- |
| CC(C)Cc1nc2ccccc2n1Cc1cc(=O)[nH]c2c(F)c(F)ccc12 |  |  |  | 0.69 | > 100 | 1.7 |
| O=c1cc(Cn2c(C3CC(F)(F)C3)nc3nccnc32)c2cccc(F)c2[nH]1 |  | 23 | 22 | 3 | > 100 | 4 |
| O=c1cc(Cn2c(C3CCC3)nc3nccnc32)c2cccc(F)c2[nH]1 | < 50 | > 60 | > 60 | 4.6 | 26 | 1.3 |

Now those with a lower EC50 (Nitric oxide synthase 1), led by results:

| inhibition (INH) (Cytochrome P450 1A2) [%] | EC50 (Cytochrome P450 3A4) [µM] | EC50 (Cytochrome P450 2C9) [µM] | EC50 (Nitric oxide synthase 1) [µM] | EC50 (Nitric oxide synthase 3) [µM] | half-life [1] [h] | SMILES |
| --- | --- | --- | --- | --- | --- | --- |
| < 50 | > 100 | > 60 | 0.3 | 16.5 | 2.1 | O=c1cc(Cn2c(C3CCC3)nc3nccnc32)c2ccc(F)c(F)c2[nH]1 |
| < 50 | > 60 | 29 | 0.3 | 39 | 6 | CC(C)Cc1nc2nccnc2n1Cc1cc(=O)[nH]c2c(F)c(F)ccc12 |
